Laboratory results reported in ChEMBL document CHEMBL4825692, “Benzofuranyl-2-imidazoles as imidazoline I2 receptor ligands for Alzheimer's disease” (Eur J Med Chem, 2021).

Legend:
[1] = Displacement of [3H]2-BFI from imidazoline I2 receptor high affinity site in post-mortem human brain frontal cortex membrane two site model measured after 45 mins by liquid scintillation counting spectrometry
[2] = target: T1, Adrenergic receptor alpha-2 (Homo sapiens, UniProt P08913+P18825+P18089); test: Displacement of [3H]-RX821002 from adrenergic alpha 2 receptor in post-mortem human brain frontal cortex membrane measured after 30 mins by liquid scintillation counting spectrometry; type: cell membranes
T1 sequence (P08913 whole entry): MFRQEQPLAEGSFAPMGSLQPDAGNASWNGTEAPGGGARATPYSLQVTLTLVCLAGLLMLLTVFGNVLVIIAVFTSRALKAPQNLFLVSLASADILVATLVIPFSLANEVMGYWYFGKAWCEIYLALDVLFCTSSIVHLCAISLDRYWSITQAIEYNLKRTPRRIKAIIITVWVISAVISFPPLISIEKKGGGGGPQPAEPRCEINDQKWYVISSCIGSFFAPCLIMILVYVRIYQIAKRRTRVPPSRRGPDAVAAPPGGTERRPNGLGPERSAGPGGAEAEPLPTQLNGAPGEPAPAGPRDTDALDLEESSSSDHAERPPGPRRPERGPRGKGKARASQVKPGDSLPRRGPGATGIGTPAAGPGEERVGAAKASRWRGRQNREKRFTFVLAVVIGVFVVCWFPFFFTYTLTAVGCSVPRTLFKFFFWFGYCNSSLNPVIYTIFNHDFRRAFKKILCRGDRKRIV
T1 sequence (P18825 whole entry): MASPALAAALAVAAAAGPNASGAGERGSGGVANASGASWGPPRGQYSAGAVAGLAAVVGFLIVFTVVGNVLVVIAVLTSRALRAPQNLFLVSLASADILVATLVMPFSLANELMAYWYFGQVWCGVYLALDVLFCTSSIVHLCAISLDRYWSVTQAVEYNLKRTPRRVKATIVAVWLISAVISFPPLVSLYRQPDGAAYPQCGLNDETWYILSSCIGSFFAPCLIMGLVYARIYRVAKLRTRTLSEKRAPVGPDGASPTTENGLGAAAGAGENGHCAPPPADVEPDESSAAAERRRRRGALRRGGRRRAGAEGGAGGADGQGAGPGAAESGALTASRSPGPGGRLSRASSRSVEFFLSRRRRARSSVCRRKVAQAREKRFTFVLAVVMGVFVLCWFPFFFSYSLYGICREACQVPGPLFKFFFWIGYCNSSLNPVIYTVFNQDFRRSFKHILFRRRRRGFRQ
T1 sequence (P18089 whole entry): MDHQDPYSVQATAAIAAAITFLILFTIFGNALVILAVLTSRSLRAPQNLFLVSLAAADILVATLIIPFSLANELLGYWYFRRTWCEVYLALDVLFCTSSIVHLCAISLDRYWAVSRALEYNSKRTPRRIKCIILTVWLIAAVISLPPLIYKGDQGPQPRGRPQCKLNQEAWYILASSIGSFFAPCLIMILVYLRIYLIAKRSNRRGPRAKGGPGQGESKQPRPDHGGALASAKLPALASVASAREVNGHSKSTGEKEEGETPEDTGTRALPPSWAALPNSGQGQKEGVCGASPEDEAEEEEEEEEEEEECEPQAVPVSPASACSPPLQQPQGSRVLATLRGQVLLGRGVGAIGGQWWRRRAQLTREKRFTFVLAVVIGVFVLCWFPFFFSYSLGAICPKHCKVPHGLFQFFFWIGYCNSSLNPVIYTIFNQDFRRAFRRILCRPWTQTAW

[3] = Displacement of [3H]2-BFI from imidazoline I2 receptor in post-mortem human brain frontal cortex membrane one site model measured after 45 mins by liquid scintillation counting spectrometry
[4] = Displacement of [3H]2-BFI from imidazoline I2 receptor low affinity site in post-mortem human brain frontal cortex membrane two site model measured after 45 mins by liquid scintillation counting spectrometry
[5] = Permeability of compound by PAMPA-BBB assay; type: ADME
Z-138 = test: Cytotoxicity against human Z138 cells at 100 uM by real time IncuCyte proliferation assay; type: cell-based; settings: z-138, 100 µM
Method in brief: (§1)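 Adherent lines (LN-229, Capan-1, HCT-116, NCI-H460) seeded at 500–1500 cells/well and treated after overnight attachment. Suspension lines (HL-60, K-562, Z-138, DND-41) seeded at 2500–5500 cells/well directly with compound. Highest concentration 100 μM; proliferation tracked by real-time IncuCyte imaging over 72 h at 37 °C.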

[6] = Cytotoxicity against human DND41 cells at 100 uM by real time IncuCyte proliferation assay; type: cell-based; settings: dnd41, 100 µM
Method in brief: as §1

Homo sapiens [7] = species: Homo sapiens; test: Displacement of [3H]2-BFI from imidazoline I2 receptor in post-mortem human brain frontal cortex membrane assessed as occupancy at high affinity site measured after 45 mins by liquid scintillation counting spectrometry
LN-229 = test: Cytotoxicity against human LN-229 cells at 100 uM by real time IncuCyte proliferation assay; type: cell-based; settings: ln-229, 100 µM
Method in brief: as §1

NCI-H460 = test: Cytotoxicity against human NCI-H460 cells at 100 uM by real time IncuCyte proliferation assay; type: cell-based; settings: nci-h460, 100 µM
Method in brief: as §1

K562 = test: Cytotoxicity against human K562 cells at 100 uM by real time IncuCyte proliferation assay; type: cell-based; settings: k562, 100 µM
Method in brief: as §1

HCT-116 = test: Cytotoxicity against human HCT-116 cells at 100 uM by real time IncuCyte proliferation assay; type: cell-based; settings: hct-116, 100 µM
Method in brief: as §1

CAPAN-1 = test: Cytotoxicity against human CAPAN-1 cells at 100 uM by real time IncuCyte proliferation assay; type: cell-based; settings: capan-1, 100 µM
Method in brief: as §1

Homo sapiens [8] = species: Homo sapiens; test: Selectivity index, ratio of pKi for displacement of [3H]2-BFI from imidazoline I2 receptor in post-mortem human brain frontal cortex membrane to pKi for displacement of [3H]-RX821002 from adrenergic alpha 2 receptor in post-mortem human brain frontal cortex membrane; type: cell membranes
HL-60 = test: Cytotoxicity against human HL-60 cells at 100 uM by real time IncuCyte proliferation assay; type: cell-based; settings: hl-60, 100 µM
Method in brief: as §1

[9] = Displacement of [3H]clonidine from imidazoline I1 receptor low affinity site in human hypothalamic membranes measured after 30 mins by liquid scintillation counting spectrometry; type: cell membranes, Hypothalamus, Membrane
[10] = Displacement of [3H]clonidine from imidazoline I1 receptor high affinity site in human hypothalamic membranes measured after 30 mins by liquid scintillation counting spectrometry; type: cell membranes, Hypothalamus, Membrane

| Structure (SMILES) | pKi [1] | pKi [2] | pKi [3] | pKi [4] | Papp [5] [×10⁻⁶ cm/s] | Activity (Homo sapiens [7]) [%] | Selectivity Index (Homo sapiens [8]) | Ki [9] [µM] | Ki [10] [µM] | Activity (Z-138) | Activity [6] | Activity (LN-229) | Activity (NCI-H460) | Activity (K562) | Activity (HCT-116) | Activity (CAPAN-1) | Activity (HL-60) |
| --- | --- | --- | --- | --- | --- | --- | --- | --- | --- | --- | --- | --- | --- | --- | --- | --- | --- |
| Brc1ccc2oc(-c3ncc[nH]3)cc2c1.Cl | 8.63 | 4.92 | 6.28 | 5.85 | 20.3 | 20 | 23 |  |  | Non-Toxic | Non-Toxic | Non-Toxic | Non-Toxic | Non-Toxic | Non-Toxic | Non-Toxic | Non-Toxic |
| COc1nc(C)nc(Cl)c1NC1=NCCN1 [MOXONIDINE] |  |  |  |  |  |  |  | 12 | 0.0002 |  |  |  |  |  |  |  |  |
| CCn1ccnc1-c1cc2cc(OC)ccc2o1.Cl | 6.95 | 4.21 | 4.96 | 4.16 | 12.4 | 35 | 6 |  |  | Non-Toxic | Non-Toxic | Non-Toxic | Non-Toxic | Non-Toxic | Non-Toxic | Non-Toxic | Non-Toxic |
| CCn1ccnc1-c1cc2ccc(OC)cc2o1.Cl | 9.13 | 3.17 | 5.26 | 5.11 | 14.8 | 12 | 123 |  |  | Non-Toxic | Non-Toxic | Non-Toxic | Non-Toxic | Non-Toxic | Non-Toxic | Non-Toxic | Non-Toxic |
| CCn1ccnc1-c1cc2ccccc2o1.Cl | 7.09 | 3.77 | 5.05 | 4.72 | 19.2 | 22 | 19 |  |  | Non-Toxic | Non-Toxic | Non-Toxic | Non-Toxic | Non-Toxic | Non-Toxic | Non-Toxic | Non-Toxic |
| Cl.Oc1ccc2oc(-c3ncc[nH]3)cc2c1 | 9.57 | 3.84 | 4.87 | 4.6 | 0.32 | 29 | 11 |  |  | Non-Toxic | Non-Toxic | Non-Toxic | Non-Toxic | Non-Toxic | Non-Toxic | Non-Toxic | Non-Toxic |
| Cl.Cn1ccnc1-c1cc2ccccc2o1 | 6.99 | 3.75 | 5.98 | 5.35 | 17.4 | 38 | 170 |  |  | Non-Toxic | Non-Toxic | Non-Toxic | Non-Toxic | Non-Toxic | Non-Toxic | Non-Toxic | Non-Toxic |
| c1ccc2c(c1)OCC(C1=NCCN1)O2 (centres undefined) [IDAZOXAN] | 7.87 |  | 7.41 | 5.76 | 3.3 | 40 |  |  |  | Non-Toxic | Non-Toxic | Non-Toxic | Non-Toxic | Non-Toxic | Non-Toxic | Non-Toxic | Non-Toxic |

The next lines start with results.

| pKi [1] | pKi [2] | pKi [3] | pKi [4] | Papp [5] [×10⁻⁶ cm/s] | Activity (Homo sapiens [7]) [%] | Selectivity Index (Homo sapiens [8]) | Ki [9] [µM] | Ki [10] [µM] | Structure (SMILES) | Activity (Z-138) | Activity [6] | Activity (LN-229) | Activity (NCI-H460) | Activity (K562) | Activity (HCT-116) | Activity (CAPAN-1) | Activity (HL-60) |
| --- | --- | --- | --- | --- | --- | --- | --- | --- | --- | --- | --- | --- | --- | --- | --- | --- | --- |
| 6.77 | 3.01 | 5.88 | 4.58 | 7.6 | 46 | 741 |  |  | COc1ccc2cc(-c3ncc[nH]3)oc2c1.Cl | Non-Toxic | Non-Toxic | Non-Toxic | Non-Toxic | Non-Toxic | Non-Toxic | Non-Toxic | Non-Toxic |
|  | 3.76 | 5.48 |  | 0.1 |  | 52 |  |  | Cl.Oc1ccc2cc(-c3ncc[nH]3)oc2c1 | Non-Toxic | Non-Toxic | Non-Toxic | Non-Toxic | Non-Toxic | Non-Toxic | Non-Toxic | Non-Toxic |
| 9.08 | 4.58 | 8.31 | 7.15 | 6.1 | 58 | 5370 |  |  | c1ccc2oc(C3=NCCN3)cc2c1 | Non-Toxic | Non-Toxic | Non-Toxic | Non-Toxic | Non-Toxic | Non-Toxic | Non-Toxic | Non-Toxic |
|  | 3.94 | 6.41 |  | 8.3 |  | 295 |  |  | COc1ccc2oc(-c3ncc[nH]3)cc2c1.Cl | Non-Toxic | Non-Toxic | Non-Toxic | Non-Toxic | Non-Toxic | Non-Toxic | Non-Toxic | Non-Toxic |
